The source made the active and inactive calls. No cut-off for these calls is given here. Bounds are passed on as bounds.

The nature of data set [1]: Chemical stability in opthalmic vehicle containing 0.3% CMC in Ringer's solution at 100 uM up to 24 hrs at 40 degC by LC-MS analysis. In kind it is physicochemical. The procedure, abridged:
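Compound dissolved at 100 μM in ophthalmic vehicle (0.3% CMC in Ringer's solution), held 24 h at 40 °C; chemical integrity checked by LC/MS.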

Data set [2] concerns the target T1, Cystic fibrosis transmembrane conductance regulator (Homo sapiens, UniProt P13569). Kind of data set: Activation of CFTR in human primary bronchial epithelial cells assessed as increase in short-circuit current up to 10 uM measured after 10 mins in absence of forskolin by voltage clamp method.
Data set [3] deals with Mus musculus. Put plainly: Induction of tear secretion in mouse lacking functional CFTR up to 250 pmol administered as single topical dose up to 6 hrs by phenol red thread test. To be noted: in vivo, topical_or_ocular. The procedure, abridged: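 CF mice lacking functional CFTR; single ocular dose of 250 pmol in 2.5 μL ophthalmic vehicle, both eyes, vehicle control. Tear volume by phenol red thread 10 s in lateral canthus under isoflurane, measured before and at timed points after dosing. 5 mice, 10 eyes per condition.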

The target of data set [4] is T1, Cystic fibrosis transmembrane conductance regulator. Kind of data set: Activation of CFTR in human primary bronchial epithelial cells assessed as increase in forskolin-stimulated short-circuit current at 0.1 uM preincubated for 10 mins followed by forskolin addition by voltage clamp method.
Data set [5] relates to Mus musculus. Kind of data set: Induction of tear secretion in mouse assessed as minimum compound concentration required to show maximum effect administered as single topical dose at 1 to 3 hrs post dose by phenol red thread test. In kind it is functional. In a few lines:
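Dose-response in mice: single ocular doses of varied amounts (down to 25 pmol) in 2.5 μL ophthalmic vehicle to both eyes, vehicle control. Tear volume by phenol red thread (10 s, lateral canthus, isoflurane anesthesia) before and at timed points after dosing; 5 mice, 10 eyes per condition.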

Data set [6] is described as follows: Metabolic stability in rat hepatic microsomes assessed as parent compound remaining at 5 uM after 15 mins in presence of NADPH by LC-MS analysis. In kind it is ADME, Microsome. To be noted: liver microsomes, read-out: Stability. The procedure, abridged:
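Compound at 5 μM incubated at 37 °C with rat liver microsomes (1 mg/mL) in potassium phosphate buffer with 1 mM NADPH; quenched with ice-cold EtOAc, centrifuged, supernatant analysed by LC/MS (C18, water/acetonitrile with 0.1% formic acid gradient, UV 254 nm) for parent remaining; mean ± SEM, n = 3.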
In general terms: Microsomes from liver hold many membrane-bound enzymes, among them those of drug oxidation.

Data set [7] concerns Mus musculus. Kind of data set: Induction of tear secretion in mouse at 250 pmol administered as single topical dose up to 8 hrs by phenol red thread test. It is filed as functional. In a few lines: (§1)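 Mice 8–12 weeks (25–35 g); single ocular dose of 250 pmol (100 μM) in 2.5 μL vehicle (0.3% CMC in Ringer's), both eyes treated identically, vehicle control. Tear volume by phenol red thread, 10 s in lateral canthus under isoflurane, before and at set times after dosing. 5 mice, 10 eyes per condition; two-way ANOVA with Dunnett test.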

The subject of data set [8] is Mus musculus. Put plainly: Induction of tear secretion in mouse at 250 pmol administered as single topical dose after 12 to 24 hrs by phenol red thread test. In kind it is functional. In a few lines: as §1

T1 sequence (P13569 whole entry, looked up): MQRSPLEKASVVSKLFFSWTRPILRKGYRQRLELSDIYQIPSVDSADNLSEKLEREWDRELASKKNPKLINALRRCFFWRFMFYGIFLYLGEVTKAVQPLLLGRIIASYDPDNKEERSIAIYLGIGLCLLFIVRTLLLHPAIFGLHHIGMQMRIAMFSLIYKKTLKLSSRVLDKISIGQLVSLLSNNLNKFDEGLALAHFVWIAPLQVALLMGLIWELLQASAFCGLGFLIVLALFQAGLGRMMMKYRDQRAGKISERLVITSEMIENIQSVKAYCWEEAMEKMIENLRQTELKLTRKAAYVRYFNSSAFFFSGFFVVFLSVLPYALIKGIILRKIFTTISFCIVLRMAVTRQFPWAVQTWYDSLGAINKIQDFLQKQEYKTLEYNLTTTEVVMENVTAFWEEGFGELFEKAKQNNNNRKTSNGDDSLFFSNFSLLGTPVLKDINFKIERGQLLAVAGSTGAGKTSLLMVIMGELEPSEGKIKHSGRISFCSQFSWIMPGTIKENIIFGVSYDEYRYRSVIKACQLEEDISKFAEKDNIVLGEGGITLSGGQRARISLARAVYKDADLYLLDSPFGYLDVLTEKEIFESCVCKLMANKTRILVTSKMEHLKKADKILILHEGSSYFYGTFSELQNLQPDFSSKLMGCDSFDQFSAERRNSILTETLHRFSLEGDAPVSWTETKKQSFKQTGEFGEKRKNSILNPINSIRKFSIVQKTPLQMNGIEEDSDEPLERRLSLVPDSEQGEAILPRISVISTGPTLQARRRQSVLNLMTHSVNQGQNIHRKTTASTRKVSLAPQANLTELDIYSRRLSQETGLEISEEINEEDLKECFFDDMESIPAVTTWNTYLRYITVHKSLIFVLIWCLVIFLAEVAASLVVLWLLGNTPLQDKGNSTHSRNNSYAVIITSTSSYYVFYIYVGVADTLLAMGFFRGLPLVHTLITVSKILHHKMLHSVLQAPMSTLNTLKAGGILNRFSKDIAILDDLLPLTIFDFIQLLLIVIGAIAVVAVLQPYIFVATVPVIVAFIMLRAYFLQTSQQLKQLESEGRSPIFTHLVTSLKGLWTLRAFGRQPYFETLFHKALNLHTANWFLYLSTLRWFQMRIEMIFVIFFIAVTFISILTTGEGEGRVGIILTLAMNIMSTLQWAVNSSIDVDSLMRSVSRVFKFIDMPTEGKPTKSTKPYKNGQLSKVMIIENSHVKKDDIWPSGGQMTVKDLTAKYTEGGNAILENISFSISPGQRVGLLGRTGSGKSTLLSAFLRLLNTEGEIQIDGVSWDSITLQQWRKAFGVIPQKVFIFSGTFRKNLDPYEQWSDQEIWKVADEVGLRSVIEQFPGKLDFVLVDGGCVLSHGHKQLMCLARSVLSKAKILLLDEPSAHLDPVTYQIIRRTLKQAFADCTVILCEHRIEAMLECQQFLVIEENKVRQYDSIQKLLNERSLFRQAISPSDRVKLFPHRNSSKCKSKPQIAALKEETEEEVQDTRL

For `CNc1nc(Nc2ccccc2)nc(OCC(F)(F)C(F)F)n1`, the Stability result in data set [1] was “Stable”. The result (in data set [2]; in the data set with Mus musculus [8]) was inactive. Also, the Activity result with Mus musculus [3] is on record as “Non-Toxic”; with Mus musculus [5], 25 pmol. The result (in data set [4]; in the data set with Mus musculus [7]) was Active. Also, the remaining at […], 5 µM in data set [6] was under 40%.

Values taken from ChEMBL document CHEMBL3997791, “Nanomolar-Potency Aminophenyl-1,3,5-triazine Activators of the Cystic Fibrosis Transmembrane Conductance Regulator (CFTR) Chloride Channel for Prosecretory Therapy of Dry Eye Diseases” (J Med Chem, 2017).
